Results gathered from unrelated publications.
Compare with care: the assays were run in different laboratories.
Observed: enzyme activity
Mode: inhibitor
PDGFRA: Platelet-derived growth factor receptor alpha (PDGFRA, Homo sapiens, UniProt P16234)
PDGFRA V561D: Platelet-derived growth factor receptor alpha (PDGFRA, Homo sapiens, UniProt P16234, V561D)

CC/C(=N\NC(=O)NCc1cccc(O)c1)c1ccc(O)c(C)c1O  inhibition (Platelet-derived growth factor receptor alpha (PDGFRA, Homo sapiens, UniProt P16234, D842V); 0.1 µM): 1.1%
CNC(=O)c1cc(Oc2ccc(NC(=O)Nc3ccc(Cl)c(C(F)(F)F)c3)cc2)ccn1  inhibition (PDGFRA; 0.3 µM): 35%
CCCS(=O)(=O)Nc1ccc(F)c(C(=O)c2c[nH]c3ncc(-c4ccc(Cl)cc4)cc23)c1F  inhibition (PDGFRA; 1 µM): < 10%
CS(=O)(=O)Nc1cccc(-c2csc(NC(=O)CSc3nc4nccnc4c(=O)n3CCc3ccccc3)n2)c1  inhibition (PDGFRA; 10 µM): 5%
CNC(=O)c1cc2c(Oc3ccc(NC(=O)C4(C(=O)Nc5ccc(F)cc5)CC4)cc3)ccnc2cc1OC  inhibition (PDGFRA; radiometric; 1 µM): 71%
COc1cc2ncnc(Nc3ccc(Oc4ccccc4)c(C)c3C)c2cc1OC  inhibition (PDGFRA V561D; 1 µM): 7%
CNCc1ccc(-c2cc(-c3nc(-c4ccc(S(=O)(=O)C(C)C)cc4)cnc3N)on2)cc1  inhibition (PDGFRA; 2 µM): 9%
COc1cc2ncnc(Nc3ccc(Oc4ccccc4)cc3C)c2cc1OC  inhibition (PDGFRA V561D; 1 µM): 20%
COc1cc(-c2cc(-c3ccc(N4CCNCC4)cc3)cnc2N)cc(OC)c1OC  inhibition (Platelet-derived growth factor receptor alpha (PDGFRA, Homo sapiens, UniProt P16234, T674I); 0.1 µM): 2%
